From PubChem BioAssay
Most compounds without a hit are left out; they make up all but 4% or so of the library.
Exocytosis inh – lytic granule exocytosis inhibition; inhibition, % at 10 µM; TALL-104 LAMP-1 surface exposure, flow cytometry; cells stimulated with thapsigargin and PMA; actives 0.66% (n = 360,000); AID 651702;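 active = inhibition above about 55%, limit read from the data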
Mdm2-MdmX inh – disrupts the human Mdm2-MdmX interaction; actives 3% (n = 330,000); SaOS-2 split-luciferase Mdm2/MdmX complementation, luminescence; O15151+Q00987; AID 485346; inhibition, % at 8 µM;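 active = inhibition of at least 50% at 8 µM in the primary screen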
ABHD5-PLIN5 inh – inhibitors of human ABHD5-perilipin-5 interaction | Q00G26+Q8WTS1 | Split G. princeps luciferase complementation, luminescence, 4 h | inhibition, % at 4 µM | actives 0.78% (n = 360,000);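 active = inhibition above the mean inhibition across every tested compound plus 3 SD, cut at about 22% in these data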
Target sequence (Q00G26 whole entry, looked up): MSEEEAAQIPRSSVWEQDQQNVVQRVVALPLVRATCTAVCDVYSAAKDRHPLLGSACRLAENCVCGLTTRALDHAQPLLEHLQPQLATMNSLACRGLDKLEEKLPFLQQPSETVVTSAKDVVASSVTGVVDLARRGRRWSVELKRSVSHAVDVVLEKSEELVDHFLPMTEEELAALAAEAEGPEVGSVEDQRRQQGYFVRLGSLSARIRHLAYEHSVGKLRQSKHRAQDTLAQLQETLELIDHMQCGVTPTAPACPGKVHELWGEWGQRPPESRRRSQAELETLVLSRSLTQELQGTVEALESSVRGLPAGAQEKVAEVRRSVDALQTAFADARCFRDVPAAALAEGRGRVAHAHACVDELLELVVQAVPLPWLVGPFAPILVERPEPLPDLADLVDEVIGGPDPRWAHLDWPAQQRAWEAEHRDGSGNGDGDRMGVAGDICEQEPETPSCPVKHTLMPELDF
Target sequence (Q8WTS1 whole entry, looked up): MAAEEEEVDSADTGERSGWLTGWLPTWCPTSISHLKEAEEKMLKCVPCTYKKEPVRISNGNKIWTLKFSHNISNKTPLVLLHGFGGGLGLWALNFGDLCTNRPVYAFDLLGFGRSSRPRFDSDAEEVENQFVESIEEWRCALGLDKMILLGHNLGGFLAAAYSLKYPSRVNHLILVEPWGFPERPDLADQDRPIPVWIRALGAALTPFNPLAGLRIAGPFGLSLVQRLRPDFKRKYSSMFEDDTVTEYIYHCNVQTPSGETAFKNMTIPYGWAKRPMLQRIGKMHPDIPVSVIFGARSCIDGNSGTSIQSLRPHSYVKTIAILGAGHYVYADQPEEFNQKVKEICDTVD
UPR CHOP act – apoptotic UPR (CHOP) activation; actives 0.34% (n = 330,000); CHO-CHOP luciferase reporter, luminescence; percent of tunicamycin response over DMSO baseline; activation, % at 10 µM; AID 449763;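 active = at 10 µM dose, activation of 40% or more, normalized to positive control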
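System: CHO-CHOP luciferase reporter cell line; amount: 500 cells/well; buffer or medium: F12 medium containing 10% fetal bovine serum; incubation: 6 h compound exposure at 37 °C after overnight seeding; measured by: luciferase luminescence after 10 min with Steady-Glo reagent; evaluation: % reporter activation, DMSO baseline versus tunicamycin full activation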
UPR XBP1 act – adaptive UPR (XBP1) activation; CHO-XBP1 luciferase reporter, IRE1-XBP1 UPR activation, luminescence; percent of tunicamycin response, DMSO as zero; activation, % at 20 µM; actives 0.33% (n = 330,000); AID 463104;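 active = versus positive control, 20 µM dose yields 30% or more activation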
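Test system: CHO-XBP1 luciferase reporter cells | Buffer or medium: Serum-containing F12 medium, 10% FBS | Schedule: 6 h compound exposure at 37 °C, 5% CO2 | Detection: Steady-Glo luciferase glow luminescence, 10 min after reagent addition | Read-out basis: Activation, % of tunicamycin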
Mdm2-MdmX conf – human Mdm2/MdmX binding inhibition, confirmed | shares compounds with Mdm2-MdmX inh | luminescent assay | inhibition, % at 8 µM | actives 55% (n = 10,000); in the data active = inhibition above about 40%
FLuc counter – inhibits full-length luciferase, flagging false Mdm2/MdmX hits. shares compounds with Mdm2-MdmX inh. actives 77% (n = 6,200). SaOS-2 full-length luciferase counterscreen, luminescence. AID 504607. inhibition, % at 8 µM;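 active = mean inhibition at 8 µM reaching about 37%, which flags the compound as non-specific, limit read from the data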;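 note: p53-null SaOS-2 cells with luciferase driven by a doxycycline-inducible promoter; compound on cells about two nights before reading with doxycycline added after day one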
A number is an active result; i = inactive; nt = no result given; ! = repeats disagree.

SMILES	Exocytosis inh	Mdm2-MdmX inh	ABHD5-PLIN5 inh	UPR CHOP act	UPR XBP1 act	Mdm2-MdmX conf	others
CCC(=O)c1ccccc1OCCCN1C(=O)NC(C)(C)C1=O	i	i	i	i	i	nt
Cc1ccc2nc(N/N=C\c3ccc([N+](=O)[O-])o3)nc(-c3ccccc3)c2c1	i	66.8	i	i	i	i
NC(=O)CSc1nc2ccccc2nc1SCC(N)=O	i	i	i	i	i	nt
CCn1c(C)nc2cc(-c3nc4n(n3)Cc3ccccc3-4)ccc21	i	92	i	i	i	99	FLuc counter=51
CC1(C)N=C(N)N=C(N)N1c1cc(Cl)ccc1Cl	i	nt	i	nt	nt	nt
CC(C)NC(=O)c1c(O)c2cccc3c2n(c1=O)CCC3	i	i	i	i	i	nt
O=C(Nc1nc(-c2ccccn2)cs1)c1ccccc1-n1cnnn1	i	71.7	i	i	i	74.8	FLuc counter=i
CCn1c(=O)c(C(C)=O)c(O)c2ccccc21	i	i	i	i	i	nt
Cc1ccsc1-c1nc(C(N)=O)c2[nH]c(=O)n(-c3ccc(Cl)cc3)c2n1	i	97	i	i	i	i
O=C(N/N=C/c1cn(-c2cccs2)nc1-c1ccccc1)c1ccccc1Br	i	i	i	i	i	nt
Cc1cccc(NCC(=O)N/N=C\c2cccn2C)c1	i	i	i	i	i	nt
CCN1C(=O)c2cccc3c(S(=O)(=O)Nc4ccc(OC)cc4OC)ccc1c23	i	i	i	i	i	nt
CC(=O)N(NC(N)=O)C(C)CC(=O)C1C(C)C=CCC1(C)C (stereo not given)	i	i	i	i	i	nt
CCOc1ccccc1C(=O)N/N=C/c1coc2ccc(C)cc2c1=O	i	79	i	i	i	i
Cc1ccc(/C=C2\SC(=S)N(CCCC(=O)Nc3ccccc3C(=O)O)C2=O)cc1	i	i	i	i	i	nt
O=C(Nc1ncnc2c1C(c1ccccc1)c1c(ccc3ccccc13)O2)c1ccccc1 (stereo not given)	i	65	i	i	i	52	FLuc counter=45
O=C(CCCN1C(=O)c2ccccc2C1=O)NCC1CCCO1 (stereo not given)	i	i	i	i	i	nt
COc1cccc(C(=O)Nc2ccc3nc(N4CCN(c5ncccn5)CC4)cc(C)c3c2)c1OC	nt	98	nt	i	i	88	FLuc counter=i
COc1cccc(CNC(=O)c2cc3oc4ccccc4c3n2C)c1OC	i	97	i	i	i	96	FLuc counter=47
CC1(C)CC2CC(C)(CN2C(=O)c2cc(-c3ccccc3O)on2)C1 (stereo not given)	i	64	i	i	i	i	FLuc counter=67
COC(=O)c1c(-c2ccc(C)cc2)csc1NC(=O)Cc1ccc(OC)c(OC)c1	i	nt	i	nt	nt	nt
CCCOc1ccccc1N/C(=N/c1nc(C)cc(C)n1)NC(=O)COc1ccc(OC)cc1	i	56	i	i	i	i
O=C(Cc1ccccc1)Nc1ncnc2c1C(c1ccccc1)c1c(ccc3ccccc13)O2 (stereo not given)	i	90	i	i	i	i
Clc1ccc(OCCCNCc2ccccc2)c(Br)c1	i	65	i	i	i	i
Cc1ccc(C)c(NC(=O)c2ccccc2NS(=O)(=O)c2cc([N+](=O)[O-])ccc2C)c1	i	89.5	i	i	i	93.5	FLuc counter=40.2
SMILES	Exocytosis inh	Mdm2-MdmX inh	ABHD5-PLIN5 inh	UPR CHOP act	UPR XBP1 act	Mdm2-MdmX conf	others
Cc1ccc(SCC(=O)Nc2oc(C)c3c(C)n[nH]c(=O)c23)cc1C	i	i	i	i	i	nt
Cc1cc(C)cc(NC(=O)CCn2c(=O)c3cccn3c3ccccc32)c1	i	56.0	i	i	i	50.0	FLuc counter=51.5
CCC(=O)Nc1ccc(S(=O)(=O)Nc2ncccn2)cc1	i	i	i	i	i	nt
O=[N+]([O-])c1c(NCCCO)cc(Sc2ccc(Cl)cc2)c2nonc12	i	nt	i	nt	nt	nt
CN1CCN(C2Cc3cc(Cl)ccc3Sc3cc(F)ccc32)CC1 (stereo not given)	i	54	i	i	i	i
Cc1ccc(CN2CCC(CO)(CC3CCCCO3)CC2)o1 (stereo not given)	i	i	i	i	i	nt
C=CCC[C@H](Cc1ccc(F)cc1)C(=O)OC[C@@H](Cc1c[nH]c2ccccc12)NC(=O)[C@H](CC=C)CC(=O)N(CCO)Cc1ccccc1	i	94	i	i	i	i
Cc1cc(C)nc(SCC(=O)c2ccc(F)cc2)n1	i	i	i	i	i	nt
NC(=O)Nc1ccc(C(=O)OCC(=O)Nc2sccc2C(N)=O)cc1	i	i	i	i	i	nt
Cc1ccc(OCCN2CCN(CC(O)Cn3c4ccccc4c4ccccc43)CC2)cc1 (stereo not given)	nt	85	nt	i	i	i
Clc1cc2cccnc2c2ncccc12	i	77	i	i	i	81	FLuc counter=i
O=c1[nH]c2cccnc2n1Cc1ccco1	i	i	i	i	i	nt
CCNC(=O)NC(=O)c1csc([N+](=O)[O-])c1	i	i	i	i	i	nt
Cc1c(C)c2cccnc2c2ncccc12	i	85	i	i	i	87	FLuc counter=i
Cc1nonc1NC(=O)CSc1nc(C2CCCCC2)nc2ccccc12	i	i	i	i	i	nt
CCCCNC(=O)C1(C)CCCCN1C(=O)c1csnn1 (stereo not given)	i	nt	i	nt	nt	nt
CC(C)=CC(=O)Nc1ccccc1Br	i	i	i	i	i	nt
Cc1ccc(-c2nc3ncccc3o2)cc1NC(=O)c1ccc([N+](=O)[O-])o1	i	i	i	i	i	nt
CN1CCN(C2=Cc3cc(Cl)ccc3Sc3cc(F)ccc32)CC1	i	51	27	i	i	i
O=C(Cc1ccccc1)NCc1cccnc1	i	i	i	i	i	nt
Cc1cc2cc(CN(Cc3ccco3)S(=O)(=O)c3c(C)ccc4nsnc34)c(=O)[nH]c2cc1C	i	61	i	i	i	54	FLuc counter=54
C/C(=N\NC(N)=S)C1C2C3CC4C5CC(C42)C1C53 (stereo not given)	i	i	i	i	i	nt
CCCn1c(NC(=O)c2cccc(S(=O)(=O)N3CCCC3)c2)nc2ccccc21	i	93.3	i	i	i	75.8	FLuc counter=57.4
Cn1c(NC(=O)c2ccco2)c(-c2ccc(Cl)cc2)c(=O)c2ccccc21	i	i	i	i	i	nt
CCN1C(=O)c2cccc3c(S(=O)(=O)NCc4cccnc4)ccc1c23	i	i	i	i	i	nt
C[C@]12c3[nH]c4ccc(Cl)cc4c3CCN1C(=O)[C@@H](CC(=O)NCC13CC4CC(CC(C4)C1)C3)C[C@@H]2C(=O)N1CCCCC1	i	73.7	i	i	i	i
CCN(CC)CCNC(=O)c1ccc(NC(=O)c2ccc(COc3ccccc3)cc2)cc1	i	82.7	i	i	i	i
Cc1ccc(S(=O)(=O)Nc2nc3ccccc3nc2Nc2cccc(S(=O)(=O)N3CCCC3)c2)cc1	i	53	i	i	i	51	FLuc counter=93
O=S(=O)(c1ccc(OCC2CO2)cc1)c1ccc(OCC2CO2)cc1 (stereo not given)	i	87	i	i	i	i
